Calls of active or inactive are those of the source. The rule behind the calls is not given here.
Tests used:
[1] = molecular target: T1, Catechol O-methyltransferase (Homo sapiens) (UniProt P21964); experiment: Inhibition of S-COMT (unknown origin) assessed as scopoletin formation by measuring fluorescence using 6,7-dihydroxycoumarin as substrate at 100 uM and measured for 60 mins by fluorescence based microplate reader assay
T1 sequence (whole entry): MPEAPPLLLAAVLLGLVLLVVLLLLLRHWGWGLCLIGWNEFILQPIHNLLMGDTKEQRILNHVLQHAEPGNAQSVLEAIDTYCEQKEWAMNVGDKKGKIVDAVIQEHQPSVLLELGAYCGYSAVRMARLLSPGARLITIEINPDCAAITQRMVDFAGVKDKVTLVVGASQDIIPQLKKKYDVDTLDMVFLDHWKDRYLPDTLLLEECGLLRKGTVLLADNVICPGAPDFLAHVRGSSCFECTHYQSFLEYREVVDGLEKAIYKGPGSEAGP
Method in brief: (§1)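 Soluble COMT (S-COMT) activity was run at 37 °C and pH 7.4. The substrate was aesculetin (6,7-dihydroxycoumarin) at 6 μM, which methylation converts to fluorescent scopoletin. Fluorescence was read over 60 min. Test catechols were added at 10 μM or 100 μM. Each was assayed at least in triplicate, and the signal was normalized to the no-inhibitor aesculetin fluorescence.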

[2] = Stability of compound in phosphate buffer at 7.4 assessed as drug degradation incubated for 1 hr by HPLC analysis; format: physicochemical; conditions: for degraded at 1 h: phosphate buffer, pH 7.4, read-out: Drug degradation; for Stability: buffer, pH 7.4, 1 h
Method in brief: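 Compounds were incubated at assay conditions, 37 °C in phosphate buffer at pH 7.4, for 1 hour. Degradation was then assessed by HPLC analysis.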

[3] = molecular target: T1, Catechol O-methyltransferase (Homo sapiens); experiment: Inhibition of S-COMT (unknown origin) assessed as scopoletin formation by measuring fluorescence using 6,7-dihydroxycoumarin as substrate at 10 uM and measured for 60 mins by fluorescence based microplate reader assay; method in brief: as §1
[4] = Dissociation constant, pKa of compound pH 3.01 to 12.36 at 0.2 mM by spectroscopic analysis; format: physicochemical
Method in brief: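 Five-buffer series in which CHES replaced Borax over pH 8.2–10.8, with KCl buffers added to widen the range. Compound dissolved in each buffer across pH 3.01–12.36 to a final 0.2 mM. Absorbance was read, normalized, and fitted to give the first and, where determinable, second catechol hydroxyl pKa.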

| Structure (SMILES) | inhibition [1] | degraded at 1 h [2] | inhibition [3] | pKa at 200 µM [4] | Stability [2] |
| --- | --- | --- | --- | --- | --- |
| N#CCc1cc(O)c(O)cc1[N+](=O)[O-] | Active | < 5% | Active | 6.23 | – |
| N#Cc1ccc(O)c(O)c1 | Active | – | inactive | 7.45 | Stable |
| NCCc1cc(O)c(O)cc1O [OXIDOPAMINE] | Active | > 40% | inactive | – | – |
| N#CCCc1ccc(O)c(O)c1 | Active | – | inactive | – | Unstable |
| N#Cc1cc(O)c(O)cc1CCN | 30% | – | inactive | – | Stable |
| NCCc1cc(O)c(O)cc1[N+](=O)[O-] | 50% | – | inactive | 6.33 | Stable |
| NCCc1ccc(O)c(O)c1 [DOPAMINE] | – | – | – | 8.66 | Stable |
| N#CCc1ccc(O)c(O)c1 | Active | – | inactive | 9.6 | Stable |
| N#CCCc1cc(O)c(O)cc1[N+](=O)[O-] | Active | – | inactive | – | Stable |
| Oc1cc2c(cc1O)CNCC2 | inactive | – | inactive | – | Unstable |
| NCCc1cc(O)c(O)cc1C(=O)O | inactive | – | inactive | – | Stable |
| NCCc1cc(O)c(O)cc1Br | inactive | – | inactive | – | Stable |

Source: ChEMBL document CHEMBL5257094, “Synthesis and analysis of novel catecholic ligands as inhibitors of catechol-O-methyltransferase” (Bioorg Med Chem Lett, 2023)
